Tests used:
[1] = cells; type: functional, cell-based; details: Homo sapiens, A549, 48 h
[2] = target: Epidermal growth factor receptor (Homo sapiens, UniProt P00533)
[3] = target: Receptor tyrosine-protein kinase erbB-2 (Homo sapiens, UniProt P04626); assay: Inhibition of HER2 (unknown origin) assessed as remaining ATP level measured after 15 mins by luminescence analysis
How it was run: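 Kinase run as a contracted HTRF assay. Compounds in 3-fold dilution in 2.5% DMSO/kinase buffer, mixed with kinase and substrate, preincubated 15 min at RT. ATP added to start, reaction 30 min at RT. Stopped with Streptavidin-XL665 plus europium-cryptate TK antibody (1:100). Excitation 320 nm, 665/615 nm emission ratio. IC50 from inhibition curves, results from 2 assays.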

[4] = cells; type: functional, cell-based; details: Homo sapiens, BT-474, 48 h
[5] = target: Histone deacetylase 1 (Homo sapiens, UniProt Q13547); assay: Inhibition of HDAC1 (unknown origin) using acetylated peptide substrate preincubated for 15 mins followed by substrate addition measured after 60 mins by fluorescence analysis
Sequence of Histone deacetylase 1 (Q13547 whole entry): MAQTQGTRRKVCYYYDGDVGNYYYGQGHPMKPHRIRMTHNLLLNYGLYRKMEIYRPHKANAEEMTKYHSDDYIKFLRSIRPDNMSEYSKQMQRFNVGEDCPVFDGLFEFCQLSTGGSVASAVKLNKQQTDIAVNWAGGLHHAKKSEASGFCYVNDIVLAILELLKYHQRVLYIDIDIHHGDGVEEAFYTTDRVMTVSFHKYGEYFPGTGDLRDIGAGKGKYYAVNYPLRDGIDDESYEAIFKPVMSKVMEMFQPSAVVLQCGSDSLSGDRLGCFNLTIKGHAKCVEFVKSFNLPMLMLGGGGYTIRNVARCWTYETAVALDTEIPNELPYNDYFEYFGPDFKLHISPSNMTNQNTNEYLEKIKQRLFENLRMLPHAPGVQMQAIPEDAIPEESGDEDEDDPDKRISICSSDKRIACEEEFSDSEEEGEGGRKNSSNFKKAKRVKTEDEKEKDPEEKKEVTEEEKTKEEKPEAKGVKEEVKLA

[6] = target: T1, Protein deacetylase HDAC6 (Homo sapiens, UniProt Q9UBN7); assay: Inhibition of HDAC6 (unknown origin) using acetylated peptide substrate preincubated for 15 mins followed by substrate addition measured after 60 mins by fluorescence analysis
T1 sequence (Q9UBN7 whole entry): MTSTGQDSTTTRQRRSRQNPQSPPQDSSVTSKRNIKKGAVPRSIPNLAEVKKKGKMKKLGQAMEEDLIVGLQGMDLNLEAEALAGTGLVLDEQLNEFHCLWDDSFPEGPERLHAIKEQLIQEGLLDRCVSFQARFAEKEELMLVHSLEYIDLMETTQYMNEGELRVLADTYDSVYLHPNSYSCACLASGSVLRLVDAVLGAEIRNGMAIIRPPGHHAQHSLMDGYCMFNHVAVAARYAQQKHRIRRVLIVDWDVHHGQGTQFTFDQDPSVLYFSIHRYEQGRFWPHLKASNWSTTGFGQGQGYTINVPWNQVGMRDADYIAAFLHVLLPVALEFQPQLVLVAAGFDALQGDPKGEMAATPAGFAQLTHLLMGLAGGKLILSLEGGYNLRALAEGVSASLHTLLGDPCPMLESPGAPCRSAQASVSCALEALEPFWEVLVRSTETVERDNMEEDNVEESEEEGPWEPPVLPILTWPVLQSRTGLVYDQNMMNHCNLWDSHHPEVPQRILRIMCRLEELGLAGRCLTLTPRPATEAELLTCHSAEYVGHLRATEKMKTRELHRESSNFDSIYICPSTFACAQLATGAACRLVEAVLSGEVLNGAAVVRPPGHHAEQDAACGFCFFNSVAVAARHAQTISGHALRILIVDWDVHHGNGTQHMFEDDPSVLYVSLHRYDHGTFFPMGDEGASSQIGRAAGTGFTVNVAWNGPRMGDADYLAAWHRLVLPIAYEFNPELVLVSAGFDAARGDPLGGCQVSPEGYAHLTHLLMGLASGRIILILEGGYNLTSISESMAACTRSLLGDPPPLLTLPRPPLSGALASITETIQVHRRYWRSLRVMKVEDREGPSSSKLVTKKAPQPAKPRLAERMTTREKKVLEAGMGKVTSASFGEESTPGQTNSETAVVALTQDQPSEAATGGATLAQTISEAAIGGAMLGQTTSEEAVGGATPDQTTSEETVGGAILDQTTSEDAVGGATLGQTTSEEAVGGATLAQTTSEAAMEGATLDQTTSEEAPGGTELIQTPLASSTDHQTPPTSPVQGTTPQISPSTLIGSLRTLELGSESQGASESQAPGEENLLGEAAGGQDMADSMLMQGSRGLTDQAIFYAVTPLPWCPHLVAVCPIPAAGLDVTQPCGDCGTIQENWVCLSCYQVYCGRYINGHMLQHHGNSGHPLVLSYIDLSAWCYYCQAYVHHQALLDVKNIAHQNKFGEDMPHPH

[7] = cells; details: Homo sapiens, SK-BR-3, 48 h
[8] = cells; details: Homo sapiens, NCI-H1975, 48 h
[9] = cells; details: Homo sapiens, A-431, 48 h

Sequence of Epidermal growth factor receptor (P00533 whole entry): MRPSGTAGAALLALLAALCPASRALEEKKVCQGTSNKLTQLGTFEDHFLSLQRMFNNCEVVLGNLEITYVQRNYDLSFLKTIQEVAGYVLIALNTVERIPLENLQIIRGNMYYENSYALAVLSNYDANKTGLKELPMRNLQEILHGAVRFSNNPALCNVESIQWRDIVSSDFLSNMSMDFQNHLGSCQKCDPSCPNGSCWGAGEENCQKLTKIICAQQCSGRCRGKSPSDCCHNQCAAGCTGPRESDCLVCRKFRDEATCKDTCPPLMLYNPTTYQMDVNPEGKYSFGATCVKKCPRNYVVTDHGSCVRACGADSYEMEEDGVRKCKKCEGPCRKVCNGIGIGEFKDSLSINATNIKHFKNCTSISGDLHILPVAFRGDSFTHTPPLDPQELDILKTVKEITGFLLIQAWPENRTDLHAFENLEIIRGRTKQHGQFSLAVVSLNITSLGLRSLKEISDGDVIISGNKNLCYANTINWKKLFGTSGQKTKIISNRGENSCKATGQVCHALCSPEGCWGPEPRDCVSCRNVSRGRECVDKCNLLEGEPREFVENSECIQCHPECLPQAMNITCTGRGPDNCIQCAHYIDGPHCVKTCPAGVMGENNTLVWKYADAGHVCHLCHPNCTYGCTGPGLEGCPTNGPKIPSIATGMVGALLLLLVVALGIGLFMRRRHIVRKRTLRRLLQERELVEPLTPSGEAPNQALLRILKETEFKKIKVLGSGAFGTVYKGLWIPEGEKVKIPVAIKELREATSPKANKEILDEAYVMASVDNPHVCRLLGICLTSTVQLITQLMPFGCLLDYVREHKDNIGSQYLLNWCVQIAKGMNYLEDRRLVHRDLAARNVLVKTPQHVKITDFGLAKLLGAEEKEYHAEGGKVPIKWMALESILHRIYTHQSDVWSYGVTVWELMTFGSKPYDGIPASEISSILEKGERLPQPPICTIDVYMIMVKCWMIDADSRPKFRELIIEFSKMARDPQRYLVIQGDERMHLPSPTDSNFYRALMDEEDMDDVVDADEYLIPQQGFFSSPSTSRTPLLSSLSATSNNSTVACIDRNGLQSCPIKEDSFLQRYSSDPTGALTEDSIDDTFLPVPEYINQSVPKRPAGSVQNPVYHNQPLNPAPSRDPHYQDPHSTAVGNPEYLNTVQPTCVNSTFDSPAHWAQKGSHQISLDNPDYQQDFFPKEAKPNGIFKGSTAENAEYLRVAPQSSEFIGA
Sequence of Receptor tyrosine-protein kinase erbB-2 (P04626 whole entry): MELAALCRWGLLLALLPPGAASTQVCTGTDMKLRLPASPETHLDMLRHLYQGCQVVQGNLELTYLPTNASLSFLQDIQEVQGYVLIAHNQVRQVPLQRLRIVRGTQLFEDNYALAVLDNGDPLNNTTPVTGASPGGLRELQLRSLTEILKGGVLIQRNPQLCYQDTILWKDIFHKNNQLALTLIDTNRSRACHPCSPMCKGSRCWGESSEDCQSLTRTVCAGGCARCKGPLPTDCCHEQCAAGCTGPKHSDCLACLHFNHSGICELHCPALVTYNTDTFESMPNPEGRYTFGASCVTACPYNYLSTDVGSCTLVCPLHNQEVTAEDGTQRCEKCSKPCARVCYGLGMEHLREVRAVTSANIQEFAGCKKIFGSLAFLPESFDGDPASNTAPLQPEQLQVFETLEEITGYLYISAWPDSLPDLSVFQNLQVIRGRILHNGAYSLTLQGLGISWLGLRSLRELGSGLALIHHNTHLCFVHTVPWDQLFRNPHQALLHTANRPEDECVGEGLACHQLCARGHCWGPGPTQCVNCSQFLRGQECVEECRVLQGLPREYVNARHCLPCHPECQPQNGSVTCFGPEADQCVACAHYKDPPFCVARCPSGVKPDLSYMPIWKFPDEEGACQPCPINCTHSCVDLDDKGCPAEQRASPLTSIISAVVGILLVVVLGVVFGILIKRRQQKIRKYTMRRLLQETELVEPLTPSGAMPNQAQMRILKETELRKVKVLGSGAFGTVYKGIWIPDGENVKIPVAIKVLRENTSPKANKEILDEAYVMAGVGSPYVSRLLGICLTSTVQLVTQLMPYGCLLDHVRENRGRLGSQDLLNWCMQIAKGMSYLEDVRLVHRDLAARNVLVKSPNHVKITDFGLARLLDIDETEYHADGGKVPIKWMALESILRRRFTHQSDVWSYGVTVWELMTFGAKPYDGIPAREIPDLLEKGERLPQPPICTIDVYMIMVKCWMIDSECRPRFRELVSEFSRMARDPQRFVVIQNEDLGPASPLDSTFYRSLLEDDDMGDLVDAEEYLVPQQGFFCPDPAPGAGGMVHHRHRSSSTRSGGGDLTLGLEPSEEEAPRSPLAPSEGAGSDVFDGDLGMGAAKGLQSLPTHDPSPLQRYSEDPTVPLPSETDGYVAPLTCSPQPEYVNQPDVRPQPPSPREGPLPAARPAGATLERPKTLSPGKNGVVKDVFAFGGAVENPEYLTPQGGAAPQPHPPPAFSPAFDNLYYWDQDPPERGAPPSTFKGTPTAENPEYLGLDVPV

O=C(CCCCCn1cc(-c2ccc3ncnc(Nc4ccc(OCc5nccs5)c(Cl)c4)c3c2)nn1)NO
IC50 [1]: 9.96 µM
IC50 [2]: 0.0069 µM
IC50 [3]: 0.537 µM
IC50 [4]: 20.6 µM
IC50 [5]: 0.0072 µM
IC50 [6]: 0.0143 µM

CS(=O)(=O)CCNCc1ccc(-c2ccc3ncnc(Nc4ccc(OCc5cccc(F)c5)c(Cl)c4)c3c2)o1 [LAPATINIB]
IC50 [7]: 0.06 µM
IC50 [1]: 0.51 to 1.74 µM
IC50 [8]: 7.25 µM
IC50 [4]: 0.1 µM
IC50 [9]: 0.15 µM

O=C(CCCCCCn1cc(-c2ccc3ncnc(Nc4ccc(OCc5cccc(F)c5)c(Cl)c4)c3c2)nn1)NO
IC50 [1]: 3.68 µM
IC50 [2]: 0.0042 µM
IC50 [3]: 0.0164 µM
IC50 [4]: 2.24 µM
IC50 [5]: 0.0083 µM
IC50 [6]: 0.0195 µM

O=C(CCCCCCC(=O)Nc1ccccc1)NO [VORINOSTAT]
IC50 [9]: 2.29 µM

COc1cc(Nc2ncnc3ccc(-c4cn(CCCCCCC(=O)NO)nn4)cc23)ccc1Oc1ccccc1
IC50 [1]: 13.5 µM
IC50 [2]: 0.0116 µM
IC50 [3]: > 1 µM
IC50 [4]: 4.95 µM
IC50 [5]: 0.0128 µM
IC50 [6]: 0.016 µM

O=C(CCCCCn1cc(-c2ccc3ncnc(Nc4cccc(Cl)c4F)c3c2)nn1)NO
IC50 [1]: > 50 µM
IC50 [2]: 0.00027 µM
IC50 [3]: 0.386 µM
IC50 [4]: > 50 µM
IC50 [5]: 0.0014 µM
IC50 [6]: 0.0041 µM

O=C(CCCCCn1cc(-c2ccc3ncnc(Nc4ccc(F)c(Cl)c4)c3c2)nn1)NO
IC50 [1]: > 50 µM
IC50 [2]: 0.00065 µM
IC50 [3]: 0.166 µM
IC50 [4]: 26 µM
IC50 [5]: 0.007 µM
IC50 [6]: 0.0095 µM

COc1cc(Nc2ncnc3ccc(-c4cn(CCCCCC(=O)NO)nn4)cc23)ccc1Oc1ccccc1
IC50 [1]: 43.5 µM
IC50 [2]: 0.0058 µM
IC50 [3]: > 1 µM
IC50 [4]: 23.6 µM
IC50 [5]: 0.0266 µM
IC50 [6]: 0.0185 µM

Source: ChEMBL document CHEMBL3870325 (Bioorg Med Chem, 2017)
